Reference: ChEMBL document CHEMBL4765236, “Insights into the Antimicrobial Activity and Cytotoxicity of Engineered α-Helical Peptide Amphiphiles” (J Med Chem, 2016)
Activity calls are given as the source filed them. No cut-off for these calls is given here.

Experiments:
[1] = system: Bacillus pumilus; test: Antibacterial activity against Bacillus pumilus CMCC 63202 assessed as bacterial growth inhibition incubated for 18 to 24 hrs by microtiter broth dilution method; assay type: functional; settings: time 18-24 hrs
Procedure, shortened: (§1)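 Log-phase cells (grown overnight at 37 °C, subcultured in MHB) diluted to 10^5 CFU/mL in MHB and mixed 1:1 with serial peptide dilutions prepared in 0.01% acetic acid/0.2% BSA. Incubated 37 °C for 18-24 h. MIC is the lowest concentration giving no growth by OD492. Reported as the average of 3-5 independent experiments.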

[2] = system: Staphylococcus aureus; test: Bactericidal activity against Staphylococcus aureus ATCC 29213 assessed as bacterial killing at 1 times MIC by time kill assay; assay type: functional, organism-based; settings: time 1085.0 min, TDE = time-dependent effect
Procedure, shortened: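 Log-phase S. aureus 29213 exposed to peptide at 1 × MIC in 10 mM PBS pH 7.4 at 37 °C for 0-90 min. Aliquots taken at fixed intervals, diluted and plated on nutrient agar, and colonies counted after 18 h at 37 °C. Average of three independent assays.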

[3] = Therapeutic index, ratio of MHC10 for human RBC to geometric mean of peptide MIC for Escherichia coli O157:H7 CICC 21530; assay type: toxicity; settings: human red blood cells (RBC), pooled result: one value given for 11 cell lines, strains, targets or settings, read-out: TI
Procedure, shortened: (§2)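 Therapeutic index = MHC (peptide concentration giving 10% hemolysis of human RBCs, 1 h, 37 °C, A540) divided by geometric mean of MICs from broth microdilution (10^5 CFU/mL in MHB, 37 °C, 18-24 h, OD492).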

[4] = system: RAW264.7; test: Antiinflammatory activity against mouse RAW264.7 cells assessed as inhibition of LPS-induced nitric oxide production measured after 24 hrs by Griess reagent based ELISA; assay type: functional, cell-based; settings: dose 0.5-64 µM
Procedure, shortened: (§3)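 RAW264.7 cells plated at 1-2 × 10^5 cells/mL and stimulated with 500 ng/mL LPS with or without peptide (0.5-64 µM) for 24 h at 37 °C. Controls were untreated cells and LPS alone. TNF-α in the supernatant measured by ELISA. NO measured by Griess reagent (1% sulfanilamide, 0.1% naphthylethylenediamine, 5% phosphoric acid).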

[5] = system: Salmonella enterica; test: Antibacterial activity against Salmonella choleraesuis ATCC 13312 assessed as bacterial growth inhibition incubated for 18 to 24 hrs by broth dilution method; assay type: functional; settings: time 18-24 hrs
Procedure, shortened: (§4)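 Log-phase bacteria grown at 37 °C in MHB, diluted to 10^5 CFU/mL, mixed 1:1 with serial peptide dilutions (peptide diluted in 0.01% acetic acid, 0.2% BSA); 37 °C for 18-24 h. MIC read by OD492 as lowest concentration giving no growth; mean of 3-5 independent experiments.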

[6] = system: Staphylococcus aureus; test: Antibacterial activity against Staphylococcus aureus ATCC 29213 assessed as bacterial growth inhibition incubated for 18 to 24 hrs in presence of 150 mM NaCl by microtiter broth dilution method (reference value: 0.43 to > 71.5 uM); assay type: functional; settings: time 18-24 hrs
[7] = system: Cell membrane; test: Induction of outer membrane permeabilization in Escherichia coli O157:H7 CICC 21530 assessed as increase in fluorescence intensity by NPN-dye based fluorescence assay; assay type: subcellular; settings: dose 0.625-7.5 µM
[8] = system: Erythrocyte; test: Hemolytic activity against human red blood cells assessed as concentration required to cause 10% hemoglobin release measured after 1 hr by microplate reader analysis; assay type: ADME, cell-based
Procedure, shortened: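 Fresh heparinized human RBCs washed three times in 10 mM PBS pH 7.4 and resuspended to about 1% (v/v) (5.4 × 10^8 cells/mL). Mixed 1:1 with peptide in PBS for 1 h at 37 °C, then centrifuged. Supernatant hemoglobin read at A540. PBS set as 0% and 0.1% Triton X-100 as 100% hemolysis. MHC is the concentration causing 10% hemolysis.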

[9] = system: Salmonella paratyphi; test: Antibacterial activity against Salmonella paratyphi A CICC 20501 assessed as bacterial growth inhibition incubated for 18 to 24 hrs by microtiter broth dilution method; assay type: functional, Salmonella enterica subsp. enterica serovar Paratyphi A; settings: Salmonella enterica, time 18-24 hrs; procedure, shortened: as §4
[10] = Therapeutic index, ratio of MHC10 for human RBC to geometric mean of peptide MIC for Staphylococcus aureus ATCC 29213; assay type: toxicity; settings: human red blood cells (RBC), pooled result: one value given for 9 cell lines, strains, targets or settings, read-out: TI; procedure, shortened: as §2
[11] = system: Shigella flexneri; test: Antibacterial activity against Shigella flexneri CMCC 51571 assessed as bacterial growth inhibition incubated for 18 to 24 hrs by microtiter broth dilution method; assay type: functional; settings: time 18-24 hrs; procedure, shortened: as §1
[12] = system: RAW264.7; test: Antiinflammatory activity against mouse RAW264.7 cells assessed as inhibition of LPS-induced TNF-alpha production at 0.5 to 64 uM measured after 24 hrs by […] ELISA; assay type: functional, cell-based; settings: dose 0.5-64 µM; procedure, shortened: as §3
[13] = system: Staphylococcus aureus; test: Antibacterial activity against Staphylococcus aureus ATCC 29213 assessed as bacterial growth inhibition incubated for 18 to 24 hrs by microtiter broth dilution method; assay type: functional; settings: time 18-24 hrs; procedure, shortened: as §1
[14] = system: Vibrio parahaemolyticus; test: Antibacterial activity against Vibrio parahaemolyticus CICC 21617 assessed as bacterial growth inhibition incubated for 18 to 24 hrs by broth dilution method; assay type: functional; settings: time 18-24 hrs; procedure, shortened: as §1
[15] = system: Staphylococcus aureus; test: Antibacterial activity against Staphylococcus aureus ATCC 29213 assessed as bacterial growth inhibition incubated for 18 to 24 hrs in presence of 2 mM CaCl2 by microtiter broth dilution method (reference value: 0.43 to > 71.5 uM); assay type: functional; settings: time 18-24 hrs
[16] = system: Bacillus cereus; test: Antibacterial activity against Bacillus cereus CMCC 63301 assessed as bacterial growth inhibition incubated for 18 to 24 hrs by microtiter broth dilution method; assay type: functional; settings: time 18-24 hrs; procedure, shortened: as §1
[17] = system: Escherichia coli; test: Antibacterial activity against Escherichia coli ATCC 35150 assessed as bacterial growth inhibition incubated for 18 to 24 hrs by microtiter broth dilution method; assay type: functional; settings: time 18-24 hrs; procedure, shortened: as §1
[18] = system: Escherichia coli; test: Antibacterial activity against Escherichia coli O157:H7 CICC 21530 assessed as bacterial growth inhibition incubated for 18 to 24 hrs in presence of 4 mM FeCl3 by microtiter broth dilution method (reference value: 0.85 to > 71.5 uM); assay type: functional; settings: time 18-24 hrs
[19] = system: Pseudomonas fluorescens; test: Antibacterial activity against Pseudomonas fluorescens CICC 21620 assessed as bacterial growth inhibition incubated for 18 to 24 hrs by microtiter broth dilution method; assay type: functional; settings: time 18-24 hrs; procedure, shortened: as §1
[20] = system: Escherichia coli; test: Antibacterial activity against Escherichia coli O157:H7 CICC 21530 assessed as bacterial growth inhibition incubated for 18 to 24 hrs in presence of 2 mM CaCl2 by microtiter broth dilution method (reference value: 0.85 to > 71.5 uM); assay type: functional; settings: time 18-24 hrs
[21] = system: Staphylococcus aureus; test: Induction of morphological changes in Staphylococcus aureus ATCC 29213 assessed as membrane blebbing at 1 times MIC after 60 mins by SEM analysis; assay type: functional, organism-based
Procedure, shortened: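 S. aureus grown to exponential phase in MHB at 37 °C with shaking at 220 rpm. Cells washed twice in PBS, resuspended to OD600 0.2, then exposed to peptide at 1× MIC for 60 min at 37 °C; untreated cells served as control. Cells were pelleted, PBS-washed, fixed overnight in 2.5% glutaraldehyde at 4 °C, dehydrated through graded ethanol then tert-butanol, and imaged by SEM.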

[22] = system: Cell membrane; test: Induction of cell membrane disruption in Escherichia coli O157:H7 CICC 21530 assessed as propidium iodide-positive cells measured after 30 mins by flow cytometry analysis; assay type: subcellular

Substance | MIC [1] [µM] | Activity [2] | selectivity ratio [3] | Activity [4] | MIC [5] [µM] | MIC [6] [µM] | Activity [7] | MHC10 [8] [µM] | MIC [9] [µM] | selectivity ratio [10] | MIC [11] [µM] | Activity [12] | MIC [13] [µM] | MIC [14] [µM] | MIC [15] [µM] | MIC [16] [µM] | MIC [17] [µM] | MIC [18] [µM] | MIC [19] [µM] | MIC [20] [µM] | other results
H-WLRAFRRLVRRLARLLRR-NH2 | 26.6 | Tde | 4.83 | Dose-dependent effect | 13.3 | 26.6 | Dose-dependent effect | 53.18 | 6.65 | 5.88 | 1.66 | Active | 6.65 | 6.65 | 13.3 | 53.2 | 26.6 | > 53.2 | 53.2 | > 53.2 | 
H-WGRAFSRGVRRLARGGRG-NH2 | > 63.5 | Tde | 4.26 | Dose-dependent effect | 15.9 | > 63.5 | Dose-dependent effect | > 63.54 | 15.9 | 2.16 | 15.9 | Active | 31.8 | > 63.5 | > 63.5 | > 63.5 | 31.8 | > 63.5 | > 63.5 | 15.9 | 
H-WGRAFRRGVRRLARGGRR-NH2 | > 58.6 | Tde | 7.51 | Dose-dependent effect | 14.7 | 14.7 | Dose-dependent effect | > 58.64 | 7.33 | 8 | 7.33 | Active | 14.7 | 29.3 | 7.33 | 14.7 | 29.3 | > 58.6 | 29.3 | 7.33 | 
H-WGRAFSAGVHRLARGGRG-NH2 | > 67 | Tde | 1.55 | Dose-dependent effect | 33.5 | > 67 | Dose-dependent effect | > 67.01 | 33.5 | 1.26 | > 67 | Active | > 67 | > 67 | > 67 | > 67 | > 67 | > 67 | > 67 | > 67 | 
H-WGEAFSAGVHRLANGGNG-NH2 | > 71.2 | Tde | 1 | Dose-dependent effect | > 71.2 | > 71.2 |  | > 71.15 | > 71.2 | 1 | > 71.2 | Active | > 71.2 | > 71.2 | > 71.2 | > 71.2 | > 71.2 | > 71.2 | > 71.2 | > 71.2 | Activity [21]: Active; Activity [22]: Dose-dependent effect
H-WGRAFSAGVHRLANGGNG-NH2 | > 70.1 | Tde | 1 | Dose-dependent effect | > 70.1 | > 70.1 | Dose-dependent effect | > 70.09 | > 70.1 | 1.08 | > 70.1 | Active | > 70.1 | > 70.1 | > 70.1 | > 70.1 | > 70.1 | > 70.1 | > 70.1 | > 70.1 | 
H-WGRAFRRLVRRLARGLRR-NH2 | 55.8 | Tde | 10.3 | Dose-dependent effect | 13.9 | 6.97 | Dose-dependent effect | > 55.78 | 3.49 | 11.8 | 3.49 | Active | 3.49 | 13.9 | 3.49 | 55.8 | 13.9 | > 55.8 | 55.8 | 13.9 | 
H-WLRAFRRLVRRLARGLRR-NH2 | 0.85 | Tde | 20.5 | Dose-dependent effect | 1.7 | 1.7 | Dose-dependent effect | 27.22 | 0.43 | 59.1 | 0.43 | Active | 0.43 | 1.7 | 0.43 | 0.85 | 1.7 | 6.81 | 0.43 | 3.4 | Activity [21]: Active; Activity [22]: Dose-dependent effect
